Most compounds without a hit are left out; they make up all but 5.8% or so of the library.
ROMK primary: human ROMK K+ channel modulation, primary screen; 130,000 tested, 2% active; B-score at 10 µM; Tet-inducible ROMK, thallium flux fluorescence; actives lie on both sides; AID 1918; P48048;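 active = signal ratio slope over the read window, or its plate-corrected B-score, at least 3 SD from the plate mean, either direction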;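 also: B-score of the F/F0 ratio slope over 7 to 12 s after thallium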
Target sequence (P48048 whole entry, looked up): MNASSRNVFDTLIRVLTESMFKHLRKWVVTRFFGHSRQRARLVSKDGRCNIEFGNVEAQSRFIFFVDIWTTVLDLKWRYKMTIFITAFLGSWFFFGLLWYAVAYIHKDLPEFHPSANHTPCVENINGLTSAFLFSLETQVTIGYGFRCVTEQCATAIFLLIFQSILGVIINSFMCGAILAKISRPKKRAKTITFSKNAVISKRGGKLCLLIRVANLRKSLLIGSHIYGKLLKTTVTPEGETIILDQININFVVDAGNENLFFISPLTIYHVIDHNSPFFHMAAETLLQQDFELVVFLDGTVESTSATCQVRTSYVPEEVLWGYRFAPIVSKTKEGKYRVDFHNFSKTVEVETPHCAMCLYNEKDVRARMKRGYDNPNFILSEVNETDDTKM
14-3-3 Bad PPI: disrupts binding of bovine 14-3-3 zeta to phospho-Bad peptide | P63103 | TR-FRET 14-3-3zeta/Dy647-pBad peptide displacement, 1 h | inhibition, % at 21.7 µM | 220,000 tested, 0.71% active;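 active = inhibition above about 70%, limit read from the data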;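 also: 0% = full 14-3-3 plus peptide FRET controls and 100% = background without 14-3-3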
Cl transport mod: modulators of human KCC2 chloride dependent transport. Q9H2X9. KCC2 cells, thallium flux FluoZin-2 fluorescence. AID 1456. 190,000 tested, 2.2% active. B-score of Tl+ flux slope (higher = more flux/activation; lower = inhibition) at 10 µM;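 active = thallium flux slope and its plate-corrected score both differing from the plate sample mean at a set confidence after two filtering rounds, in either direction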;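 also: slope of fluorescence scaled to starting intensity during 10 to 20 s after thallium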
p47phox inh: blocks human p47phox regulatory protein of NADPH oxidases; P14598; p47phox/p22phox peptide binding, fluorescence polarization, 2 h; inhibition, % at 24.7 µM; 220,000 tested, 0.53% active; AID 1274;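 active = inhibition above about 30%, limit read from the data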;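 also: 0% = p47phox with labelled peptide and 100% = labelled peptide alone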
WT yeast gro inh: growth inhibition of WT yeast, mitochondrial fusion screen; inhibition, % at 10 µM; 190,000 tested, 2.1% active; mitochondrial fusion phenotypic screen, WT strain; in the data active = inhibition above about 58%; tested in S. cerevisiae
RBBP9 inhibitor: inhibitors of human serine hydrolase RBBP9. recombinant RBBP9, FP-Rh probe fluorescence polarization. inhibition, % at 7.94 µM. 220,000 tested, 0.2% active;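 active = inhibition above the campaign mean of all tested compounds plus 3 SD, cut at about 14% in these data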;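 also: plate controls were DMSO wells with RBBP9 for no effect and wells lacking RBBP9 protein for full effect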
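Controls: DMSO-treated enzyme wells and wells lacking RBBP9 | Material: RBBP9 protein | Technique: Fluorescence polarization | Replication: Single well per compound, no replicates | Buffer or medium: Tris-NaCl-Pluronic buffer, pH 8.0 | Timing: 30 min compound preincubation, 45 min probe labeling, 25 °C | Read-out basis: Percent inhibition from mP, scaled between DMSO and no-protein wells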
Numbers without * were called inactive; . = no result shown; ! = a repeat was not active; [ ] = another dose, or the depositor's remark.

SMILES	ROMK primary	14-3-3 Bad PPI	Cl transport mod	p47phox inh	WT yeast gro inh	RBBP9 inhibitor
CCCCC(O)(CCCC)C(=O)NN(C(=O)c1cccnc1Cl)c1ccccc1	.	-3	-1.1	-13	.	1
COc1ccc(/C=N/NC(=O)CCSc2nc3ccccc3s2)cc1	1.7	12	-0.0089	23	21	-3
CC(=O)Oc1cc2c(cc1Cl)C(c1cccs1)CC1(CC(C)(C)NC(=S)N1)O2 (centres undefined)	.	-12	-0.64	-4	0	-1
Cc1cccc(C(=O)CC(=O)c2cc(Cl)ccc2O)c1	0.37	10	.	-1	61*	-1
Cc1cccc(-c2ncc(CN3CCCC(CO)(Cc4ccccc4C)C3)cn2)c1 (centres undefined)	0.62	-1	-1.2	-38	60*	-2
COc1ccccc1N1CCN(CC(=O)Nc2ccc(CN3CCCCC3)cc2)CC1	-0.031	18	.	-15	-10	-2
Cc1c(Nc2nc(-c3cccc([N+](=O)[O-])c3)cs2)c(=O)n(-c2ccccc2)n1C	-0.072	88*	.	4	1	-4
Cc1ccc(NCc2cccnc2)cc1	0.97	71*	-0.042	15	-16	-7
COc1ccc(CN2CCN(C(=O)CC(C)C)CC2)c2ccccc12	.	83*	-0.26	0	0	-4
C/C(=N/NS(=O)(=O)c1ccc(Cl)cc1)c1cccc(NC(=O)c2ccc(Cl)cc2Cl)c1	.	-6	.	31*	-15	-6
COc1ccc(NC(=O)c2ccc(-n3nc(C)cc3C)cc2)cc1OC	.	-9	0.26	38*	9	-7
COc1ccc(C(O)C(CN2CCOCC2)c2ccccc2)cc1F (centres undefined)	.	25	0.028	-3	26	-2
CCOC(=O)C1CCN(C(=O)C(CC)c2ccccc2)CC1 (centres undefined)	-0.5	-1	0.41	7	-9	-2
O=C(Cn1nc(C(=O)O)c2ccccc2c1=O)Nc1ccc2c(c1)C(=O)c1ccccc1C2=O	.	80*	0.03	-10	.	-4
Clc1cccc(Cl)c1CNc1ccc(N2CCCC2)cc1	0.022	25	-0.007	-11	-3	2
COc1cc(NC(=O)CN2C(=O)NC(C)(c3ccc4ccccc4c3)C2=O)c(C)cc1[N+](=O)[O-] (centres undefined)	-1.4	45	.	-17	-3	-15
COc1ccccc1NC(=S)N(Cc1ccccc1)Cc1cccs1	0.00089	-15	0.77	-6	18	5
O=C(Cn1cnc2cc([N+](=O)[O-])ccc2c1=O)NC1CCS(=O)(=O)C1 (centres undefined)	0.34	6	-0.14	-5	-24	3
Cn1nc(C(F)(F)F)c(-c2ccc(Br)cc2)c1NC(=O)Nc1ccc(F)cc1F	0.16	-1	0.99	-8	.	-18
CCCc1cc(-c2nc(-c3ccc(Br)cc3)cs2)ccn1	0.32	3	-0.79	-12	69*	1
S=C(NCc1ccco1)N1CCN(C(c2ccccc2)c2ccccc2)CC1	.	2	0.22	-18	64*	4
c1ccc2[nH]c(-c3ccncc3)nc2c1	1.2	2	0.7	30*!	5	-1
CC(=O)NC(=S)c1c(N)n(Cc2ccccc2)c(=O)n(C)c1=O	-0.023	6	3.9*	-91	-1	-5
CCCCCCCn1c2c(c(=N)c3ccccc31)CCC2	-2.6	28	-0.45	11	81*	-11
O=C(O)c1cn(-c2ccc(N3CCCC3)c(F)c2)c2c(F)c(F)c(F)cc2c1=O	-0.91	20	0.61	-15	78*	3
SMILES	ROMK primary	14-3-3 Bad PPI	Cl transport mod	p47phox inh	WT yeast gro inh	RBBP9 inhibitor
CCOc1nc(NC2CCCCC2)nc(NC(C)(C)C)n1	-0.41	-2	-0.064	-3	58*	3
Nc1nc(CSc2nnnn2-c2ccccc2)nc(N2CCCc3ccccc32)n1	-1.3	7	-0.67	-12	60*	2
COc1ccc(CCC(=O)O)cc1OC	.	-4	0.018	-9	.	-7
S=C(NCC1CCCCC1)Nc1ccc(Oc2ccccc2)cc1	.	-17	-1.4	-70	77*	-10
CCCCOc1ccc2ccccc2c1C=O	.	1	-0.79	0	24	-11
Cc1ccc(Oc2ncccc2C(=O)NCC(=O)O)cc1	.	-18	.	2	.	4
CCC(C)(C)c1ccc(OCCCC[n+]2ccccc2)c(C(C)(C)CC)c1	-3.7*	1	-0.01	8	93*	-8

Source: PubChem (several laboratories)
